Nine compounds from ChEMBL document CHEMBL1131058, “Studies on quinazolines and 1,2,4-benzothiadiazine 1,1-dioxides. 8.1, 2 synthesis and pharmacological evaluation of tricyclic fused quinazolines and 1,2,4-benzothiadiazine 1,1-dioxides as potential alpha1-adrenoceptor antagonists” (J Med Chem, 1998) can be followed below.

Broadly, the Ki is the dissociation constant of the complex between target and ligand, obtained from inhibition or displacement. Read a high Ki as lower affinity.

Assay [1] in a line: Selectivity ratio for binding affinity towards alpha2 and alpha-1 adrenoceptors. A digest of the protocol:
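Ratio of α2 Ki ([³H]clonidine binding) to α1 Ki ([³H]prazosin binding), both measured in rat cortical membrane competition assays.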

The target of assay [2] is T1, Adrenergic receptor alpha-2 (Rattus norvegicus, UniProt P22086+P19328+P22909).
T1 sequence (P22086 whole entry): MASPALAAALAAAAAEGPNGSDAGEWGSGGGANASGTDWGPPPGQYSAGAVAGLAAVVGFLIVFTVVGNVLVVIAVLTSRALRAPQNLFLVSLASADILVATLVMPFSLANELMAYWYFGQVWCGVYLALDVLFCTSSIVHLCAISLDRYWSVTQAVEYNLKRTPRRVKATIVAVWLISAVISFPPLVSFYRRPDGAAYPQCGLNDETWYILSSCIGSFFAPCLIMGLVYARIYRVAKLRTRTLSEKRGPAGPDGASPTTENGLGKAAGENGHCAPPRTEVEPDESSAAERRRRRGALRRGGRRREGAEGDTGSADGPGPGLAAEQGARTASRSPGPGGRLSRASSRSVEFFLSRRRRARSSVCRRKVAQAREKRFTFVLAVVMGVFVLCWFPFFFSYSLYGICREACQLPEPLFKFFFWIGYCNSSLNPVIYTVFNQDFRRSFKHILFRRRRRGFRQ
T1 sequence (P19328 whole entry): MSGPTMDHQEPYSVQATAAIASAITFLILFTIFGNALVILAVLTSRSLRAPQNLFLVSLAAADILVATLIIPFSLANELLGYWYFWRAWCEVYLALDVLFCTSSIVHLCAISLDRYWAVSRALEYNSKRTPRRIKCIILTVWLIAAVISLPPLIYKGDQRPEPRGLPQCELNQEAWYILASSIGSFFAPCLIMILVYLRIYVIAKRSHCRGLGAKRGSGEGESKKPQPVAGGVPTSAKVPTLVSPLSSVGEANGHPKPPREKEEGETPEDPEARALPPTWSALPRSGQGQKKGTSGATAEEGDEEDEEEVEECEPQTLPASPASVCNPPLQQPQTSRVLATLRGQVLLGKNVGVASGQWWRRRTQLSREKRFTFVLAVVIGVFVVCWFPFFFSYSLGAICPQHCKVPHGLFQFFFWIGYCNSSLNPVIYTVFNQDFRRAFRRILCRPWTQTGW
T1 sequence (P22909 whole entry): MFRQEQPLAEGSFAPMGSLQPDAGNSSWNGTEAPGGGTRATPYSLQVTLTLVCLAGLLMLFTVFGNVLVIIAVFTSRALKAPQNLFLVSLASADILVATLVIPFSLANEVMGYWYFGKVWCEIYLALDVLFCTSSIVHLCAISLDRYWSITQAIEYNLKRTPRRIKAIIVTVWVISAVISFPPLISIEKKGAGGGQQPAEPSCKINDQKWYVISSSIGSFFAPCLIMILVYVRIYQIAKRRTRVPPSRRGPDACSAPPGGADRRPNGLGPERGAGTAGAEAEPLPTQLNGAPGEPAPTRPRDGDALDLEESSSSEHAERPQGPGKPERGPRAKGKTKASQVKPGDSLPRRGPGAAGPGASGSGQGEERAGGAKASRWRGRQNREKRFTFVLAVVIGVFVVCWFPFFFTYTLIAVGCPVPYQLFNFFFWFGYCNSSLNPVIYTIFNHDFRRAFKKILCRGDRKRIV
The assay can be described thus: Displacement of clonidine from Alpha-2 adrenergic receptor of rat cortical membranes. In kind it is cell membranes, Membrane. A digest of the protocol: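 α2 competition binding run in triplicate with 1 nM [³H]clonidine plus 10 mM MgCl₂ in Tris pH 7.4, 30 min at room temperature. Test compounds at 1-100 µM. Nonspecific binding defined with 10 µM clonidine. Membranes collected on GF/B filters and washed twice with cold Tris. Protein 300-400 µg per assay. Ki given as mean ± SEM of 3-6 experiments.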

As for `COc1ccccc1N1CCN(C[C@@H]2CN=C3c4ccccc4N=C(SC)N32)CC1`, in assay [1], the Ratio was determined as 62.5. Moreover, the Ki in assay [2] came to 9000 nM. On the same counts, the results for `COc1ccccc1N1CCN(CC2CN3C(=O)Nc4ccccc4C3=N2)CC1` (stereo not given) are 247 and 230 nM. Turning to `COc1ccccc1N1CCN(C[C@H]2CN=C3c4ccccc4NC(=O)N32)CC1`, in assay [1], the Ratio worked out at 1410. In assay [2], this compound had an inhibition constant (Ki) of 183 nM.

On to `COc1ccccc1N1CCN(Cc2cnc3c4ccccc4nc(O)n23)CC1`, for which, in assay [1], the Ratio was 1550. `COc1ccccc1N1CCN(C[C@@H]2CN=C3c4ccccc4NC(=O)N32)CC1`: in assay [1], the Ratio is greater than 384. Moreover, the inhibitory constant (Ki) in assay [2] was greater than 10000 nM. `COc1ccccc1N1CCN(CC2CN=C3c4ccccc4N=C(SC)N32)CC1` (stereo not given): the Ratio in assay [1] amounted to 1080. The same compound had a Ki in assay [2] of 970 nM. `Oc1nc2ccccc2c2ncc(CN3CCN(c4ccccc4Cl)CC3)n12`: the Ratio in assay [1] came to 382. For `COc1ccccc1N1CCN(C[C@H]2CN=C3c4ccccc4N=C(SC)N32)CC1`, the Ratio in assay [1] came out at 3500. In assay [2], this compound showed an inhibitory constant (Ki) of 3500 nM.

Regarding `COc1ccccc1N1CCN(Cc2cn3c(O)nc4ccccc4c3n2)CC1`, the Ratio in assay [1] was 1030.
